By GI50 is commonly meant the concentration that inhibits growth by half. High values mean lower sensitivity of the cells, low ones greater sensitivity of the cells. As a reminder, the pIC50 is −log10 of the IC50, conventionally taken in molar units.

Assay [1] relates to cancer cell lines. Kind of assay: Anti-proliferation, comparison of BMX-IN-1 with QL-X-138. It counts as cell-based. The following applies: Supplemental Table 3.
The subject of assay [2] is REC-1. Kind of assay: Anti-proliferation assay. It is filed as cell-based. The following applies: REC-1, MCL; 72 hours.
Assay [3] relates to Ramos. Kind of assay: Anti-proliferation assay. The following applies: B-lymphoma, 72 hours. It counts as cell-based.
In assay [4] the test system is Ramos cells. The experiment in a line: Signaling pathway effect examination. It is filed as cell-based. The procedure, abridged: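 Ramos cells in RPMI with 10% FBS were treated with serially diluted test compound for 4 h. Cells were then harvested and lysed, and phosphorylation in the lysates was assessed by western blotting.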
Assay [5] relates to U937. Kind of assay: Anti-proliferation assay. It is filed as cell-based. The following applies: U937, AML; 72 hours.
The test system of assay [6] is U2932. The experiment in a line: Anti-proliferation assay. It counts as cell-based.
Assay [7] deals with HEL. The experiment in a line: Anti-proliferation assay. It counts as cell-based.
Assay [8] has as its system HeLa. Kind of assay: Anti-proliferation assay. It is filed as cell-based.
Assay [9] deals with NB4. The experiment in a line: Anti-proliferation assay. It is filed as cell-based, human. The following applies: NB4, AML; 72 hours.
The subject of assay [10] is NALM6. Kind of assay: Anti-proliferation assay. It counts as cell-based, human. The following applies: NALM6, ALL; 72 hours.
The subject of assay [11] is HCT-116. Kind of assay: Anti-proliferation assay. It is filed as cell-based.
For assay [12], the system named is DU-145. The experiment in a line: Anti-proliferation assay. It counts as cell-based.
Assay [13] concerns TMD8. The experiment in a line: Anti-proliferation assay. It is filed as cell-based.
The subject of assay [14] is MEC-2. The experiment in a line: Anti-proliferation assay. The following applies: MEC-2, CLL; 72 hours. It counts as cell-based.
Assay [15] deals with OCI-AML3. Kind of assay: Anti-proliferation assay. It counts as cell-based, human.
Assay [16] relates to NOMO-1. Kind of assay: Anti-proliferation assay. It is filed as cell-based, human.
The subject of assay [17] is K562. Kind of assay: Anti-proliferation assay. It is filed as cell-based.
Assay [18] deals with RV-1. Kind of assay: Anti-proliferation assay. It counts as cell-based. Put shortly: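 RV-1 cells grown in DMEM with 10% FBS and 1% penicillin-streptomycin, seeded at 2500–3000/well for 12 h, then exposed to test compound at various concentrations for 72 h. Viability read by CellTiter-Glo luminescence and normalized to DMSO controls. Values are the mean of three independent measurements, with standard error <20%, and GI50 was derived by curve fitting.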

The test system of assay [19] is SKM-1. The experiment in a line: Anti-proliferation assay. The following applies: SKM-1, AML; 72 hours. It is filed as cell-based, human.
Assay [20] relates to Hs 505.T. Kind of assay: Anti-proliferation assay. It counts as cell-based. The following applies: CLL, 72 hours.
The test system of assay [21] is MEC-1. Kind of assay: Anti-proliferation assay. The following applies: MEC-1, CLL; 72 hours. It counts as cell-based.
Assay [22] deals with MNK1 (Homo sapiens, UniProt Q9BUB5). The following applies: cited from earlier work.
MNK1, sequence (Q9BUB5 1-424 isoform Q9BUB5-2): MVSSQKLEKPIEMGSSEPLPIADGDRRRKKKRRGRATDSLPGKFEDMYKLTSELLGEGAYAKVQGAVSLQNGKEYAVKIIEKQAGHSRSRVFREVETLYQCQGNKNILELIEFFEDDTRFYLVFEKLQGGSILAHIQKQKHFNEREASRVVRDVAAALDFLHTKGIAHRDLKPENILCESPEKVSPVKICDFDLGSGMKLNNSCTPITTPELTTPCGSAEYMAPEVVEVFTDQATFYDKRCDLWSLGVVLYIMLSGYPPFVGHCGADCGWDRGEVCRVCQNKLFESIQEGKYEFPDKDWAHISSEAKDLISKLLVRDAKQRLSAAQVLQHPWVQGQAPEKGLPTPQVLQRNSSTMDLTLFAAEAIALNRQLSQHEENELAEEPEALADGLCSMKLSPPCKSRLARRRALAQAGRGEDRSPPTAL
The target of assay [23] is BTK (Homo sapiens, UniProt Q06187). The following applies: cited from earlier work.
BTK, sequence (Q06187 whole entry): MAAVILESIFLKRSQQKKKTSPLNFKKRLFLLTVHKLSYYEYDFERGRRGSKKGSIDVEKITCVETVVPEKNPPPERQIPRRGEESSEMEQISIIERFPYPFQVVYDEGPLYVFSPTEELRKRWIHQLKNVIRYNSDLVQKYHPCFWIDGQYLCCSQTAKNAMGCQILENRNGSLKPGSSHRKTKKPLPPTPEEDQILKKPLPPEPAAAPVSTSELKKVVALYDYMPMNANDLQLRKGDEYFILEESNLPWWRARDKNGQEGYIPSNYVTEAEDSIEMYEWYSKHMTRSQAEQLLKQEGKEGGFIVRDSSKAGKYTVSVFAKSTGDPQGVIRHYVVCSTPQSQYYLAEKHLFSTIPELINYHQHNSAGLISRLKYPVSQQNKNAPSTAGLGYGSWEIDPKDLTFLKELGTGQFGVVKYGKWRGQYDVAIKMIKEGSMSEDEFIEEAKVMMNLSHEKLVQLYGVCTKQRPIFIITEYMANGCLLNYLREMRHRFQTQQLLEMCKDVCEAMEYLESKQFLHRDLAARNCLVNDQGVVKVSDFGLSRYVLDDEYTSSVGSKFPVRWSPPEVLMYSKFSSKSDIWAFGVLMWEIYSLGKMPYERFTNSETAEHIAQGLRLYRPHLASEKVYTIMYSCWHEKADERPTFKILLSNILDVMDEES
Assay [24] concerns mTOR. The following applies: read-out: IC50, mTOR; biochemical; cited from earlier work.

pIC50: −log10 of the molar value. A value given as a limit tells only on which side of the number the result lay.

`C=CC(=O)Nc1cc(-n2c(=O)ccc3cnc4ccc(-c5ccc(NS(C)(=O)=O)cc5)cc4c32)ccc1C` [BMX-IN-1]: the “anti-proliferation activity in comparison to QL-X-138” value in assay [1] is “weaker anti-proliferation activity”.

Turning to `CC(=O)C1=C(O)C=C2Oc3c(C(N)=O)c(O)cc(O)c3[C@]2(C)C1=O` [Cercosporamide], the GI50 in assay [2] was more than 10 µM; in [3] it was more than 10 µM; in assay [5], 3.9 µM; in assay [6] (U2932, DLBCL, 72 hours) it was more than 10 µM; in assay [7] (AML, 72 hours) it was more than 10 µM; in assay [8] (Cervical, 72 hours), more than 10 µM. Besides, the GI50 in assay [9] is more than 10 µM; in assay [10], more than 10 µM; in assay [11] (HCT-116, Colon, 72 hours), more than 10 µM; in [12] (DU-145, Prostate, 72 hours) it was more than 10 µM; in assay [13] (TMD8, DLBCL, 72 hours) it was more than 10000 nM; in [14], more than 10 µM. In addition, the GI50 in assay [15] (OCI-AML3, AML, 72 hours) was more than 10 µM; in [16] (NOMO-1, AML, 72 hours), more than 10 µM; in [17] (K562, CML, 72 hours) it was more than 10 µM; in [18] (RV-1, Prostate, 72 hours), more than 10 µM; in assay [19] it was more than 10 µM; in [20], more than 10 µM. In [21], the GI50 was more than 10 µM. In assay [4] (4 hours), the “effect on MNK phosphorylation” value was “did not affect”. In assay [4] (at a concentration of 1 μM), the “effect on phosphorylation of eIF4E S209” value is recorded as “suppressed”.

As to `C=CC(=O)N1CCC[C@@H](n2nc(-c3ccc(Oc4ccccc4)cc3)c3c(N)ncnc32)C1` [PCI-32765], in assay [4] (4 hours), the “effect on MNK phosphorylation” value is “did not affect”. Besides, the “effect on phosphorylation of PLCγ2 Y1217” value in assay [4] (4 hours) was “strongly blocked”. Moreover, the GI50 in [6] (Homo sapiens, U2932, 72 h) is more than 10 µM; in assay [7] (Homo sapiens, 72 h), 4 µM; in assay [8] (Homo sapiens, 72 h), more than 10 µM; in assay [11] (Homo sapiens, HCT-116, 72 h), more than 10 µM; in assay [12] (Homo sapiens, DU-145, 72 h) it was more than 10 µM; in assay [13] (Homo sapiens, TMD8, 72 h) it was 2 nM. Also, the GI50 is more than 10 µM in assay [15] (Homo sapiens, OCI-AML-3, 72 h); more than 10 µM in [16] (Homo sapiens, NOMO-1, 72 h); more than 10 µM in assay [17] (Homo sapiens, K562, 72 h); more than 10 µM in assay [18] (RV-1, 72 h).

With `Nc1ccc(-c2ccc3ncc4ccc(=O)n(-c5cccc(C(F)(F)F)c5)c4c3c2)cn1` [Torin2, 9-(6-aminopyridin-3-yl)-1-(3-(trifluoromethyl)phenyl)benzo[h][1,6]naphthyridin-2(1H)-one], in [22], the “activity against MNK1” value is given as “no apparent activity”. In addition, the “activity against BTK” value in [23] is given as “no apparent activity”. Further, the pIC50 in assay [24] was 9.60.

(Values after paper PMC4987129 (Leukemia, 2015).)
